pEC50, pIC50: −log10 of the molar value.
Columns and labels:
[1] = target: T1, Peroxisome proliferator-activated receptor gamma (Homo sapiens, UniProt P37231); assay: Agonist activity at human PPARgamma expressed in COS-1 cells co-expressing with Gal4 by transactivation assay; format: functional, cell-based
T1 sequence (P37231 whole entry): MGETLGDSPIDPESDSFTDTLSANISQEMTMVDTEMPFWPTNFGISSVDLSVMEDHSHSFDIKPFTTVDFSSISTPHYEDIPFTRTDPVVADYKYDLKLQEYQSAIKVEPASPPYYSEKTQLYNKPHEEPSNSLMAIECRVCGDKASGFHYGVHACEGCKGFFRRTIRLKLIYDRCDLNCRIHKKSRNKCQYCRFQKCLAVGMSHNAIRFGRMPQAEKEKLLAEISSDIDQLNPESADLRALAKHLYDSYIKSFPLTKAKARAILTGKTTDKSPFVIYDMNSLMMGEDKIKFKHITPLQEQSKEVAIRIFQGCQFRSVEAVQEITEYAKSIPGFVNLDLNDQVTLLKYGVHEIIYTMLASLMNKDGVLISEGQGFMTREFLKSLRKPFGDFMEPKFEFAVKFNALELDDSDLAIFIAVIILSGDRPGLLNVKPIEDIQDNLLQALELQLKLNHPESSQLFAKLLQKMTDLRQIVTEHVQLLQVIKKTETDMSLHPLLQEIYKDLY
Procedure, shortened: (§1)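 GAL4-PPAR chimeric receptor transactivation in transiently co-transfected COS-1 cells with a GAL4-responsive reporter; potency as EC50 and maximum activation expressed relative to rosiglitazone; triplicate, mean reported.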

[2] = target: T2, Peroxisome proliferator-activated receptor alpha (Homo sapiens, UniProt Q07869); assay: Binding affinity to human PPARalpha expressed in COS-1 by scintillation proximity assay
T2 sequence (Q07869 whole entry): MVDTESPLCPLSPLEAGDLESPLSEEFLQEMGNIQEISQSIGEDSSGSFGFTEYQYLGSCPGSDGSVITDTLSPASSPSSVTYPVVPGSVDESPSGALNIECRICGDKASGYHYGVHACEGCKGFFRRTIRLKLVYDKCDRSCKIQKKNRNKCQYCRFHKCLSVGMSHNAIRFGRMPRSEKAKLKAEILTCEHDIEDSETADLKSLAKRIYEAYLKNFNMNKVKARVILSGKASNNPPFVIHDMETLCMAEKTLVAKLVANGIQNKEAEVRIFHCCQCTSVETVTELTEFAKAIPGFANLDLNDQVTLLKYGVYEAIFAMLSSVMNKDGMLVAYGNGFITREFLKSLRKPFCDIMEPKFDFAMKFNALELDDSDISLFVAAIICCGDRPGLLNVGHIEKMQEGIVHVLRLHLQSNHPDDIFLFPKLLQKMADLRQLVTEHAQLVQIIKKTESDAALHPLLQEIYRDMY
Procedure, shortened: (§2)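 Scintillation proximity binding assay on PPAR receptors giving IC50; mean of three determinations.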

[3] = target: T1, Peroxisome proliferator-activated receptor gamma; assay: Binding affinity to human PPARgamma by scintillation proximity assay; procedure, shortened: as §2
[4] = target: T3, Peroxisome proliferator-activated receptor delta (Homo sapiens, UniProt Q03181); assay: Binding affinity to PPARdelta by scintillation proximity assay; procedure, shortened: as §2
T3 sequence (Q03181 whole entry): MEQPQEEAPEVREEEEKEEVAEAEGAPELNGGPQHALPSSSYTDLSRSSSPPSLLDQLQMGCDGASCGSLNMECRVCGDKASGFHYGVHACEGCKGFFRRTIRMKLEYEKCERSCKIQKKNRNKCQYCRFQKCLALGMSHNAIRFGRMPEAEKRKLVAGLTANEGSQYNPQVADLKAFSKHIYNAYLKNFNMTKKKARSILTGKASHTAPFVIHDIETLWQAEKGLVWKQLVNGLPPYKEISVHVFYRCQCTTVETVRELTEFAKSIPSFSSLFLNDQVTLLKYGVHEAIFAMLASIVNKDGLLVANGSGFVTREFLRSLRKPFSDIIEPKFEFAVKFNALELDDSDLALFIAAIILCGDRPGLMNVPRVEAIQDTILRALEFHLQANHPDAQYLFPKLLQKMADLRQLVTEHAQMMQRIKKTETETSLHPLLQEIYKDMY

[5] = target: T4, Peroxisome proliferator-activated receptor gamma (Homo sapiens) (UniProt P37231); assay: Agonist activity at human PPARgamma expressed in COS-1 cells co-expressing with Gal4 by transactivation assay relative to rosiglitazone; format: functional, cell-based; procedure, shortened: as §1
T4 sequence (whole entry): T1 sequence (P37231 whole entry)

[6] = target: T1, Peroxisome proliferator-activated receptor gamma; assay: Partial agonist activity at human PPARgamma LBD assessed as activation of CBP1-453 by HTRF assay; format: functional
[7] = target: T1, Peroxisome proliferator-activated receptor gamma; assay: Partial agonist activity at human PPARgamma LBD assessed as activation of PGC1 by HTRF assay; format: functional
Rattus norvegicus [8] = assay: Plasma clearance in rat at 0.5 mg/kg, iv and 2 mg/kg, po by LC-MS/MS analysis; format: ADME, organism-based; settings: in vivo
Procedure, shortened: (§3)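 Rat pharmacokinetics: 2 mpk oral in 5% methylcellulose, 0.5 mpk iv in ethanol/PEG400/water (1/4/5). Blood sampled at set intervals; plasma acidified with 0.5 M formate buffer pH 3.0, acetonitrile-precipitated, quantified by LC−MS−MS against spiked control-plasma calibration curves.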

[9] = target: T1, Peroxisome proliferator-activated receptor gamma; assay: Partial agonist activity at human PPARgamma LBD assessed as activation of PBP by HTRF assay; format: functional
[10] = Half life in rat at 0.5 mg/kg, iv and 2 mg/kg, po by LC-MS/MS analysis; format: ADME, organism-based; settings: in vivo; procedure, shortened: as §3
Mus musculus = assay: Antidiabetic activity in db/db C57BLKS/J-m +/+ Leprdb mouse assessed as reduction of glucose level at 30 mg/kg, po qd for 10 days measured on 11 relative to control; format: functional; set-up: scale not given: the % may be the effect or the level left
Procedure, shortened: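 Male db/db (C57BLKS/J-m +/+Leprdb) mice, 12−13 weeks old, seven per group, chow and water freely available; once-daily oral gavage in 0.25% methylcellulose vehicle for 11 days. Tail blood drawn just before next dose on days 0, 4, 7 and 11 for plasma glucose. Value is percent correction versus vehicle control; mean of n = 7; rosiglitazone 10 mpk positive control.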

[11] = target: T1, Peroxisome proliferator-activated receptor gamma; assay: Partial agonist activity at human PPARgamma LBD assessed as activation of Src-1 by HTRF assay; format: functional
Rattus norvegicus [12] = assay: Dose normalized AUC in rat at 2 mg/kg, po by LC-MS/MS analysis; format: ADME, organism-based; set-up: dose 2 mg/kg, route oral; settings: in vivo; procedure, shortened: as §3
[13] = Oral bioavailability in rat at 2 mg/kg by LC-MS/MS analysis; format: ADME, organism-based; settings: in vivo; procedure, shortened: as §3

Structure (SMILES)	pEC50 [1]	pIC50 [2]	pIC50 [3]	pIC50 [4]	Emax [5]	also measured
COc1ccc2c(-n3c(=O)n(Cc4ccc(Cl)c(O[C@H](C)C(=O)O)c4)c4ccc(OC(F)(F)F)cc43)noc2c1	7.88	< 4.30	8.39	< 4.30	31%	–
COc1ccc2c(-n3c(=O)n(Cc4ccccc4[C@@]4(C)OC(=O)NC4=O)c4cc(C(F)(F)F)ccc43)noc2c1	–	< 4.30	5.18	< 4.30	–	–
COc1ccc2c(-n3c(=O)n(Cc4cc(O[C@H](C)C(=O)O)ccc4Cl)c4cc(C(F)(F)F)ccc43)noc2c1	6.99	< 4.30	8.04	< 4.30	26%	–
Cc1cccc2c(-n3c(=O)n(Cc4ccc(Cl)c(O[C@H](C)C(=O)O)c4)c4cc(C(F)(F)F)ccc43)noc12	8.39	< 4.30	8.04	< 4.30	25%	–
C[C@@H](Oc1cc(Cn2c(=O)n(Cc3ccc(Cl)cc3)c3ccc(C(F)(F)F)cc32)ccc1Cl)C(=O)O	5.52	< 4.30	5.32	< 4.30	17%	–
COc1ccc2c(-n3c(=O)n(Cc4cccc([C@@]5(C)OC(=O)NC5=O)c4)c4cc(C(F)(F)F)ccc43)noc2c1	–	–	–	–	45%	–
Cc1ccc2c(-n3c(=O)n(Cc4ccc(Cl)c(O[C@H](C)C(=O)O)c4)c4cc(C(F)(F)F)ccc43)noc2c1	7.11	< 4.30	7.85	< 4.30	37%	–
C[C@@H](Oc1cc(Cn2c(=O)n(-c3nc4ccc(Cl)cc4s3)c3ccc(C(F)(F)F)cc32)ccc1Cl)C(=O)O	–	< 4.30	5.86	< 4.30	–	–
COc1ccc2c(-n3c(=O)n(Cc4cc(O[C@H](C)C(=O)O)ccc4Cl)c4ccccc43)noc2c1	7.29	< 4.30	7.86	< 4.30	50%	pEC50 [6]: 7.96; pEC50 [7]: 8.10; clearance (Rattus norvegicus [8]): 7.3 mL/min/kg; pEC50 [9]: 7.96; half-life [10]: 6.9 h; Activity (Mus musculus): 30%; pEC50 [11]: < 4.30; AUC/dose (Rattus norvegicus [12]): 5 µM·kg·h/mg; bioavailability [13]: 97%
Cc1c(C(=O)c2ccc(Cl)cc2)c2ccc(OC(F)(F)F)cc2n1Cc1cccc(O[C@H](C)C(=O)O)c1	–	–	–	–	–	pEC50 [6]: 8.22; pEC50 [7]: 8.30; pEC50 [9]: 8.30; pEC50 [11]: < 4.30
COc1ccc2c(-n3c(=O)n(Cc4ccc(Cl)c(O[C@@H](C)C(=O)O)c4)c4cc(C(F)(F)F)ccc43)noc2c1	5.52	< 4.30	7.18	< 4.30	4%	–
C[C@@H](Oc1cc(Cn2c(=O)n(-c3noc4ccc(Cl)cc34)c3ccc(C(F)(F)F)cc32)ccc1Cl)C(=O)O	6.92	< 4.30	7.45	< 4.30	36%	–
C[C@@H](Oc1cc(Cn2c(=O)n(-c3ccc(C(C)(C)C)cc3)c3ccc(C(F)(F)F)cc32)ccc1Cl)C(=O)O	6.87	< 4.30	6.79	< 4.30	15%	pEC50 [6]: 6.32; pEC50 [7]: 6.34; pEC50 [9]: 6.36; pEC50 [11]: < 4.30
COc1ccc2c(-n3c(=O)n(Cc4ccc(Cl)c(O[C@H](C)C(=O)O)c4)c4cc(OC(F)(F)F)ccc43)noc2c1	7.94	< 4.30	8.49	< 4.30	39%	–
C[C@@H](Oc1cc(Cn2c(=O)n(-c3noc4cc(Cl)ccc34)c3ccc(C(F)(F)F)cc32)ccc1Cl)C(=O)O	6.70	< 4.30	7.17	< 4.30	32%	pEC50 [6]: < 4.30; pEC50 [7]: 5.49; pEC50 [9]: < 4.30; pEC50 [11]: < 4.30
COc1ccc2c(-n3c(=O)n(Cc4ccc(Cl)c(O[C@H](C)C(=O)O)c4)c4ccc(C(F)(F)F)cc43)noc2c1	7.08	< 4.30	8.64	< 4.30	43%	–
COc1ccc2c(-n3c(=O)n(Cc4cc([C@@]5(C)OC(=O)NC5=O)ccc4Cl)c4cc(C(F)(F)F)ccc43)noc2c1	7.77	< 4.30	8.11	< 4.30	28%	–
COc1ccc2c(-n3c(=O)n(-c4cccc([C@@]5(C)OC(=O)NC5=O)c4)c4cc(C(F)(F)F)ccc43)noc2c1	–	< 4.30	5.16	< 4.30	–	–
COc1ccc2c(-n3c(=O)n(Cc4cccc(O[C@H](C)C(=O)O)c4)c4cc(C(F)(F)F)ccc43)noc2c1	–	< 4.30	6.03	< 4.30	–	–
Cc1c(C(=O)c2ccc(Cl)cc2)c2ccc(OC(F)(F)F)cc2n1Cc1cccc(O[C@@H](C(=O)O)C(C)C)c1	–	–	–	–	–	pEC50 [6]: 8.15; pEC50 [7]: 8.30; pEC50 [9]: 8.22; pEC50 [11]: 8.05
C[C@@H](Oc1cc(Cn2c(=O)n(C(=O)c3ccc(Cl)cc3)c3ccc(C(F)(F)F)cc32)ccc1Cl)C(=O)O	6.31	< 4.30	6.59	< 4.30	21%	–
CN(CCOc1ccc(C[C@H](OCC(F)(F)F)C(=O)O)cc1)c1nc2ccccc2o1	–	–	–	–	–	pEC50 [6]: 9.00; pEC50 [7]: 9.00; pEC50 [9]: 9.00; pEC50 [11]: 8.70
CC[C@@H](Oc1cccc(Cn2c(=O)n(-c3noc4cc(OC)ccc34)c3ccc(C(F)(F)F)cc32)c1)C(=O)O	–	< 4.30	5.44	< 4.30	–	–
COc1ccc2c(-n3c(=O)n(Cc4ccc([C@@]5(C)OC(=O)NC5=O)cc4)c4cc(C(F)(F)F)ccc43)noc2c1	–	< 4.30	5.66	< 4.30	–	–
COc1ccc2c(-n3c(=O)n(Cc4cccc([C@@]5(C)OC(O)=NC5=O)c4)c4cc(C(F)(F)F)ccc43)noc2c1	6.63	< 4.30	7.03	< 4.30	–	–
COc1ccc2c(-n3c(=O)n(Cc4ccc(Cl)c(O[C@H](C)C(=O)O)c4)c4cc(C(F)(F)F)ccc43)noc2c1	6.99	< 4.30	8.39	< 4.30	28%	–
Cc1ccc2onc(-n3c(=O)n(Cc4ccc(Cl)c(O[C@H](C)C(=O)O)c4)c4cc(C(F)(F)F)ccc43)c2c1	5.52	< 4.30	7.95	< 4.30	53%	–
